Blank lines part the entries; values can stand above or below the molecule they belong to.
Tests used:
[1] = Metabolic stability in swine brain homogenate; type: in vitro ADME; conditions: 10 μM, 0-60 min
[2] = Metabolic stability in swine plasma; type: in vitro ADME; conditions: 60 min incubation in swine plasma
[3] = nonhuman primate, systemic administration; cited from earlier work
[4] = Metabolic stability in mouse plasma; type: in vitro ADME; conditions: representative chromatogram (Figure S1)
EcoHIV-infected mice = experiment: Radial arm water maze in EcoHIV-infected mice; type: in vivo, mouse; conditions: control for visual or motor function; 1 mg/kg, ip, qod
In short: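 Male C57BL/6J mice, 5 weeks old, randomized (n = 8/group) to drug or saline starting 1 day before ip EcoHIV (2 × 106 pg p24) or sham PBS inoculation. Dosing continued through 30-day infection and testing. From day 30 p.i., six-lane opaque-water RAWM with visual cues. After hidden-platform trials, latency to a visible platform measured in the same context.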

EcoHIV = EcoHIV viral load in spleen and brain by qPCR; type: in vivo, mouse; conditions: EcoHIV-infected mice, 1 mg/kg, ip, qod
[5] = Overt toxicity observation in mice during 14 treatment; type: in vivo, mouse; conditions: 1 mg/kg, ip, qod over infection period and testing

Structure (SMILES): CC(C)OC(=O)[C@H](CCC(=O)C=[N+]=[N-])NC(=O)OC(OC(=O)C(C)(C)C)C(C)C (mixture of isomers) [Compound 13c, Isopropyl 6-Diazo-2-(((2-methyl-1-(pivaloyloxy)propoxy)-carbonyl)amino)-5-oxohexanoate]
Metabolic lability in swine brain homogenate (in words) [1]: readily biotransformed

Stability in swine plasma (in words) [2]: labile
Structure (SMILES): CC(C)OC(=O)[C@H](CCC(=O)C=[N+]=[N-])NC(=O)OCOC(=O)C(C)(C)C [Compound 13a, Isopropyl 6-Diazo-5-oxo-2-((((pivaloyloxy)methoxy)-carbonyl)amino)hexanoate]

Metabolic lability in swine brain homogenate (in words) [1]: moderately labile
Structure (SMILES): CC(C)OC(=O)[C@H](CCC(=O)C=[N+]=[N-])NC(=O)O[C@H](C)OC(=O)C(C)(C)C [Compound 13b, Isopropyl 6-Diazo-5-oxo-2-(((1-(pivaloyloxy)ethoxy)-carbonyl)amino)hexanoate]
Enhancement in the CSF-to-plasma ratio of 14 exposure relative to equimolar 14 [3]: about 10 fold

Metabolic lability in swine brain homogenate (in words) [1]: readily biotransformed | Time to complete conversion to 14 in mouse plasma [4]: ≤ 10 min
Structure (SMILES): CC(C)OC(=O)[C@H](CCC(=O)C=[N+]=[N-])NC(=O)OC(OC(=O)C(C)(C)C)c1ccccc1 (some centres unmarked) [Compound 13d, Isopropyl 6-Diazo-5-oxo-2-(((phenyl(pivaloyloxy)methoxy)-carbonyl)amino)hexanoate]

Metabolic lability in swine brain homogenate (in words) [1]: mostly stable
Structure (SMILES): CC(C)OC(=O)[C@H](CCC(=O)C=[N+]=[N-])NC(=O)OC(C)(C)OC(=O)C(C)(C)C [Compound 13e, Isopropyl 6-Diazo-5-oxo-2-((((2-(pivaloyloxy)propan-2-yl)-oxy)carbonyl)amino)hexanoate]

Structure (SMILES): [N-]=[N+]=CC(=O)CC[C@H](N)C(=O)O [Compound 14, 6-diazo-5-oxo-L-norleucine]
RAWM escape latency to a visible platform (EcoHIV-infected mice): no effect | EcoHIV viral load in the brain (EcoHIV): no effect | EcoHIV viral load in the spleen (DNA copies) (EcoHIV; p = 0.022): slight increase | Overt signs of toxicity (diarrhea, weight loss) [5]: no mice exhibited overt signs of toxicity
